Measurements published in ChEMBL document CHEMBL1138849, “5-substituted tetrazoles as bioisosteres of carboxylic acids. Bioisosterism and mechanistic studies on glutathione reductase inhibitors as antimalarials” (J Med Chem, 2004).
Values joined by “and” are separate entries in the source; they are usually repeats but may differ in a detail not shown here. Equal values may be shown once.

Legend:
Plasmodium falciparum = assay: Inhibitory concentration against Plasmodium falciparum […]; type: functional, organism-based; conditions: FcB1/Columbia
Glutathione reductase = Glutathione reductase (Plasmodium falciparum 3D7, UniProt O15770); assay: Inhibitory concentration against Plasmodium falciparum glutathione reductase
Glutathione reductase, sequence (O15770 whole entry): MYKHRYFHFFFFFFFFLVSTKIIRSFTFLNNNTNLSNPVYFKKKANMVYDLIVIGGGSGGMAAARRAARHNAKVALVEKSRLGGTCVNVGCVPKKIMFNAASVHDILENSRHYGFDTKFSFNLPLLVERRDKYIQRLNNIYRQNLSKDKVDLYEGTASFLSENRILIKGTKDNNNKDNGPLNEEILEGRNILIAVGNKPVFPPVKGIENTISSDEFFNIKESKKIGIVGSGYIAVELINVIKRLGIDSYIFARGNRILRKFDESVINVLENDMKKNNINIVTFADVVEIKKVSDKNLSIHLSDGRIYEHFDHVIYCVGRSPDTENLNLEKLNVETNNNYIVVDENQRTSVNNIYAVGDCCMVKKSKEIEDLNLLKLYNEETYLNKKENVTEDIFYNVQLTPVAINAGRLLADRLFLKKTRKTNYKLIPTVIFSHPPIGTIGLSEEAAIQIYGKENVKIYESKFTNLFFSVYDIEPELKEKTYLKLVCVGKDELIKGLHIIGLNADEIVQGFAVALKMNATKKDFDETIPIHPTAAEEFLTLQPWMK
Outline: (§1)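 Recombinant GR (human or P. falciparum) in 100 mM potassium phosphate pH 7.0, 200 mM KCl, 100 μM NADPH, 1 mM GSSG, with 1% final DMSO. Started with 8 milliunits of enzyme. Initial rates of NADPH oxidation read at 340 nm. […] A second set of standard assays used 200 μM GSSG.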

[1] = target: T1, Glutathione reductase, mitochondrial (Homo sapiens, UniProt P00390); assay: Inhibitory concentration against human glutathione reductase; outline: as §1
T1 sequence (P00390 whole entry): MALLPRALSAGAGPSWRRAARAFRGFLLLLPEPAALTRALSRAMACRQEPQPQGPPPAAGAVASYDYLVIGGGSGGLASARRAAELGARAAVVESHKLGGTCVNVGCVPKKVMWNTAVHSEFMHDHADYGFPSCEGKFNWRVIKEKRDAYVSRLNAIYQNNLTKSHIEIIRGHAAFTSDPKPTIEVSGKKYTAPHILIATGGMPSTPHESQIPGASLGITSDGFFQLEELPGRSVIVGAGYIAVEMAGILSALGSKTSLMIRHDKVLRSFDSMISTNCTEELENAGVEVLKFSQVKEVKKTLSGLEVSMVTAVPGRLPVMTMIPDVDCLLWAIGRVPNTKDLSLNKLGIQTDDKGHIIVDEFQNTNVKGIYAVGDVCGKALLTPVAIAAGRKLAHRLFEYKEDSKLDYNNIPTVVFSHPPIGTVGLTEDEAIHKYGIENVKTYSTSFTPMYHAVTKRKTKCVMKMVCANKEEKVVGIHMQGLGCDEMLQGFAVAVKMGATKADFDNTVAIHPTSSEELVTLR

[2] = target: T1, Glutathione reductase, mitochondrial; assay: Inhibitory concentration against human glutathione reductase (In presence of glutathione disulfide)
[3] = target: T1, Glutathione reductase, mitochondrial; assay: Inhibitory concentration against human glutathione reductase (In presence of NADPH)
[4] = target: T1, Glutathione reductase, mitochondrial; assay: Inhibitory concentration against human glutathione reductase in the presence of 200 uM exogenous NADP
[5] = target: Glutathione reductase (Plasmodium falciparum) (UniProt Q94655); assay: Inhibitory concentration against Plasmodium falciparum glutathione reductase
Glutathione reductase (Plasmodium falciparum), sequence (Q94655 whole entry, looked up): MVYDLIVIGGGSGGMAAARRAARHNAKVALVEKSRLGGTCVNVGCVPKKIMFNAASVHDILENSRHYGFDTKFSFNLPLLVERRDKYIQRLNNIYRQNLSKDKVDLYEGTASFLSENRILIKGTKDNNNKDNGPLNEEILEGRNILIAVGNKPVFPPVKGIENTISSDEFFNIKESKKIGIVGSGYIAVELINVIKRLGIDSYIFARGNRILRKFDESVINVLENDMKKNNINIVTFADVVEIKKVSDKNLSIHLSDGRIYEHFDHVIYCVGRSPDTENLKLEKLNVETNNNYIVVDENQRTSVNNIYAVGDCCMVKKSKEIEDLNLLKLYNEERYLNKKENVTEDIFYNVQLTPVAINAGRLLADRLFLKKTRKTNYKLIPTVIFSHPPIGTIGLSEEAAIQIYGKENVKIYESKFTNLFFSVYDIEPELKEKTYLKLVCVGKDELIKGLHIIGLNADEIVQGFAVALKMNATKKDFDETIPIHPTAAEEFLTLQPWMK

[6] = target: T1, Glutathione reductase, mitochondrial; assay: Inhibitory concentration against human glutathione reductase in the absence of glucose-6-phosphate dehydrogenase (G6PDH); outline: as §1

SMILES: CC1=C(CCCCCC(=O)NCCC#N)C(=O)c2ccccc2C1=O
- IC50 (Plasmodium falciparum): 1 µM

SMILES: CC1=C(CCCc2nnnn2CCC#N)C(=O)c2ccccc2C1=O
- IC50 (Plasmodium falciparum): 0.9 µM

SMILES: CC1=C(CCCCCC(=O)OCCN(C)C)C(=O)c2ccccc2C1=O
- IC50 (Plasmodium falciparum): 12.6 µM

SMILES: CC1=C(CCCCC(=O)O)C(=O)c2ccccc2C1=O
- IC50 (Plasmodium falciparum): 4 µM

SMILES: CC1=C(CCCCC(=O)NCCC#N)C(=O)c2ccccc2C1=O
- IC50 (Glutathione reductase): 57 µM
- IC50 [1]: 22.7 µM
- IC50 (Plasmodium falciparum): 1.5 µM

SMILES: CC1=CC(=O)c2ccccc2C1=O [MENADIONE]
- Ki [2]: 12.1 µM
- Ki [3]: 16.1 µM

SMILES: CC1=C(CCCCCc2nnnn2CCC#N)C(=O)c2ccccc2C1=O
- IC50 (Plasmodium falciparum): 1.1 µM

SMILES: CC1=C(CCCCc2nnnn2CCC#N)C(=O)c2ccccc2C1=O
- IC50 (Glutathione reductase): 10.8 µM
- IC50 [1]: 27 µM
- IC50 (Plasmodium falciparum): 1.4 µM

SMILES: CC1=C(CCCC(=O)NCCC#N)C(=O)c2ccccc2C1=O
- IC50 (Plasmodium falciparum): 1.8 µM

SMILES: CN(C)c1ccc2nc3ccc(=[N+](C)C)cc-3sc2c1 [METHYLENE BLUE ANHYDROUS]
- IC50 (Glutathione reductase): 6.4 µM
- IC50 [1]: 16 µM

SMILES: CC1=C(CCCCCC(=O)O)C(=O)c2ccccc2C1=O
- IC50 [4]: 2.7 µM
- IC50 (Glutathione reductase): 4.5 µM
- Ki (Glutathione reductase): 3.6 µM
- IC50 [1]: 3.2 µM
- Ki [5]: 3.7 µM
- IC50 [6]: 2.7 µM and 1.8 µM
- IC50 (Plasmodium falciparum): 3.5 µM
